Compound activity (PubChem BioAssay)
CHT PAM = allosterically activates the human high affinity choline transporter; Q9GZV3; B-score at 10 µM; CHT-expressing cells, membrane potential dye, choline EC20; hits give high values; LV-AA mutant CHT in HEK293 cells; hit rate 0.49% among 310,000;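 active = initial fluorescence not abnormally high and integrated response B-score, plate-corrected, over 3 SD above library mean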
Target sequence (Q9GZV3 whole entry, looked up): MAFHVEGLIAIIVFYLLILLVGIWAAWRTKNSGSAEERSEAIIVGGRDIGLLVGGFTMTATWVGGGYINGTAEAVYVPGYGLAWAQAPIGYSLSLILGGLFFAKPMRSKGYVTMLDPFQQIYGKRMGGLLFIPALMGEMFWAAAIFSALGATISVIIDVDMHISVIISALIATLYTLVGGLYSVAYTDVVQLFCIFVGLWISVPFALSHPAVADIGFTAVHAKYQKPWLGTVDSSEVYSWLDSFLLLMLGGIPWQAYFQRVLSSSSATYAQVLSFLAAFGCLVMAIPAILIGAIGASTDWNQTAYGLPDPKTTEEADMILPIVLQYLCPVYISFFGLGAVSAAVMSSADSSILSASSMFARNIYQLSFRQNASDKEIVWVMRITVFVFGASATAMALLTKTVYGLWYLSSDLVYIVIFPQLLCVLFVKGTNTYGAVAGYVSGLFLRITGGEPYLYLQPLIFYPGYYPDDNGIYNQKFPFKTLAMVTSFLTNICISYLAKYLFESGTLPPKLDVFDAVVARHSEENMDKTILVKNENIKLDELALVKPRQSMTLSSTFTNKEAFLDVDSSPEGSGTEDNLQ
CHT block = inhibits the human high affinity choline transporter. hit rate 0.86% among 310,000. CHT-expressing cells, membrane potential dye, choline response; hits give low values. B-score at 10 µM. Q9GZV3;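 active = B-score over 3 SD under the library average, and starting fluorescence ratio not unusually high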;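 note: choline stimulus applied at its EC90 after an EC20 pre-addition; B-score computed on integrated fluorescence ratio after choline addition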
VLA-4 inh = inhibition in a human VLA-4 binding assay. P13612. VLA-4 expressing cells, ligand binding flow cytometry. inhibition, % (about 7 µM as worked out from the volumes in the protocol). hit rate 0.2% among 330,000. AID 2557; in the data active = inhibition above about 50%
T cell HTS = T cell immune modulators affecting CD8 T cell-vesicle binding; 2C CD8+ T cell-vesicle binding, flow cytometry; hits give low values; response (vesicle binding), % at 7 µM; hit rate 0.068% among 330,000;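 active = response, share of CD8 T cells binding vesicles, and their 90th percentile fluorescence all below set limits, cut at about 80% in these data, passing the limit was not always enough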;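 note: values below 100% mean blocked vesicle binding to the CD8+ T cells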
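Benchmarks: naked versus QL9-loaded vesicles / Assay system: purified 2C TCR transgenic mouse naive CD8+ T cells / Technique: high-throughput flow cytometry with anti-B7-1 and anti-CD8 staining / Timing: Cell–vesicle co-incubation 1.5 h at 37 °C, staining 20 min on ice / Read-out: percent CD8+ FL2 mean versus row control / Probe or stimulus: QL9-loaded Drosophila micro-vesicles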
* marks the source's active call; other numbers are inactive results; i = inactive; · = not tested or not shown. An excerpt weighted towards active compounds, which were near 1.5% of everything screened.

SMILES	CHT PAM	CHT block	VLA-4 inh	T cell HTS
CCOc1ccc(/C=C2\SC(=S)N(CCC(=O)O)C2=O)cc1	i	i	1.3	107.5
O=C(CCN1CCN(Cc2ccccc2)CC1)NNC(=O)Nc1cccc(C(F)(F)F)c1	i	i	2.8	i
COc1ccccc1CNC(=O)COC(=O)COc1ccccc1Cc1ccccc1	i	i	0.8	341.0
Cc1cc(C(=O)NNC(=O)c2sccc2C)c(C)o1	i	i	18.2	194.8
CC(N)c1ccc(Cl)cc1Cl (centres undefined)	i	i	0.0	32.3*
CCC(Sc1nc2ccccc2s1)C(=O)Nc1cc(C)on1 (centres undefined)	i	i	0.6	19.5
CC1(C)Cc2c(C#N)c(NC3CCCCC3)nc(-c3ccco3)c2CO1	i	i	-6.1	0.0*
S=C(Nc1ccccn1)c1ccccn1	i	i	-3.9	12.3*
COc1ccc(CNC(=S)Nc2ccc3nc(N4CCOCC4)cc(C)c3c2)cc1	i	i	-0.3	234.8
CN(C)CC(C)(C)CNC(=O)CC1C(=O)NCCN1Cc1ccc(-c2ccccc2)cc1 (centres undefined)	i	i	-5.7	303.8
Cc1cc(-c2ccc(/C=N/n3cnnc3)o2)c(C)c([N+](=O)[O-])c1	10.6*	i	4.7	188.1
Cc1c(OC(C)C(=O)NCc2ccncc2)ccc2c3c(c(=O)oc12)CCCC3 (centres undefined)	i	-4.99*	-1.4	321.3
CC(C)C(=O)N1CCC2(CC1)Oc1ccc(Cl)cc1C(=O)C21CC(c2cccnc2)=NO1 (centres undefined)	i	i	-9.7	0.0*
Cc1c(NC(=O)Nc2ccccc2)c(=O)n(-c2ccccc2)n1C	i	i	-20.9	187.6
CC[C@@H]1C=C(C(=O)O)[C@H](c2ccc(C#N)cc2)N1S(=O)(=O)c1ccc(C)cc1	·	·	-31.7	235.6
O=C(CC(Sc1ccc(Br)cc1)C(=O)O)c1ccc(Br)cc1 (centres undefined)	i	-6.99*	2.9	243.7
O=C(Nc1ccccc1)N1CCc2c([nH]c3ccccc23)C1C(F)(F)F (centres undefined)	i	i	10.8	31.6*
Cc1ccc(NC(=O)COc2ccccc2C=O)cc1Cl	i	i	12.0	309.5
Cc1cc(=O)c2cc3nc(-c4cccnc4)oc3c(Br)c2o1	i	i	8.2	0.0*
COc1ccccc1-n1c(=O)oc2ccc(Cl)cc2c1=O	i	-8.53*	7.0	398.9
O=c1c(O)c(-c2ccccc2)oc2cc(O)cc(O)c12	·	·	25.3	248.1
N#Cc1ccc(CSc2ccccn2)c(Cl)c1	i	i	4.4	162.9
O=C(NCCCN1CCOCC1)c1ccc2c(c1)N(Cc1cccc(Cl)c1)C(=O)c1ccccc1S2=O (centres undefined)	i	i	-8.6	284.5
CCOC(=O)c1nc(N2CCN(C(=O)OCC)CC2)c2c3c(sc2n1)CCCC3	i	-5.9*	-19.9	141.6
Nc1ccc(Cl)c(S(=O)(=O)Nc2cccc(Cl)c2)c1	i	-8.9*	8.6	284.0
SMILES	CHT PAM	CHT block	VLA-4 inh	T cell HTS
O=[N+]([O-])c1cc(-c2ccc(/C=N/n3cnnc3)o2)ccc1Cl	6.46*	i	-4.4	186.6
COc1ccc(OCC(=O)OCC(=O)NC2CCCCC2C)cc1 (centres undefined)	·	·	15.8	369.2
CCN(CC)S(=O)(=O)c1ccc(Cl)c(NC(=O)COC(=O)C2CCCCC2)c1	·	·	5.1	0.0*
Cc1ccc(C)c(OC(=O)c2cncc(Br)c2)c1	i	i	3.9	0.0*
Cc1cc(C)cc(C(=O)NC(CC(N)=O)c2ccc(N3CCN(C)CC3)c([N+](=O)[O-])c2)c1 (centres undefined)	i	i	0.7	446.7
CCn1c(SCc2nnc(-c3ccccc3)o2)nnc1-c1ccc(S(=O)(=O)N2CCCC2)cc1	i	i	2.0	215.0
Cc1ccc(C(=O)OC(C)C(=O)c2cc(C)c(C)cc2C)o1 (centres undefined)	i	i	-3.5	177.5
COCc1cc(=O)[nH]c2c1c(-c1ccccc1)nn2C	i	i	-2.0	258.7
COC(=O)Cc1c(C)c2ccc(OC3CCCCC3=O)c(C)c2oc1=O (centres undefined)	i	i	11.4	313.5
CCOC(=O)/C(C#N)=C1\SS/C(=C(/C#N)C(=O)OCC)S1	i	-5.49*	4.0	214.9
Cc1cccc(C)c1NC(=O)CNC(=O)c1ccc(NS(=O)(=O)c2ccc3[nH]c(=O)[nH]c3c2)cc1	i	i	3.2	293.1
Cc1ccc(-n2c(C)c(C)c3c(NCCO)ncnc32)cc1	i	i	0.7	533.9
Cn1c(-c2ccc3c(c2)OCO3)cnc1NCc1ccccc1	i	i	5.0	522.5
CCOc1cccc(C(=O)Nc2ccccc2N2CCN(C(=O)C(C)C)CC2)c1	i	-5.71*	-5.0	120.3
COc1cc(CNCCc2ccc(F)cc2)ccc1OCc1ccc(Cl)nc1	i	-5.85*	15.5	255.0
O=C(c1ccc2c3n(nc2c1)-c1ccccc1CO3)N1CCCCC1	i	-5.25*	1.3	184.5
CCOC(=O)c1cn(CC)c2cc(N3CCCCC3)c(F)cc2c1=O	i	i	5.3	164.3
CC(=O)Nc1ccc(S(=O)(=O)N2CCN(Cc3csc(C)n3)CC2)cc1	i	i	5.1	460.7
Cc1cc(S(=O)(=O)NCc2ccccc2)ccc1OCC(=O)NCc1ccncc1	i	i	-2.7	280.2
O=C(COC(=O)C1CC2C=CC1C2)NCc1ccc(F)cc1 (centres undefined)	i	i	-1.6	54.8*
CCC(C)(C)C1CCc2c(sc(NC(=O)c3ccccc3C(=O)O)c2C#N)C1 (centres undefined)	i	-7.71*	-0.4	341.4
CN(CC(=O)NCc1ccc2c(c1)OCO2)S(=O)(=O)c1ccc(Cl)cc1	·	·	14.7	165.1
CN(C)S(=O)(=O)c1ccc(NC(=O)c2ccc([N+](=O)[O-])cc2)cc1	i	i	·	0.0*
N#CC1=C(N)SC(N)=C(C#N)C1CCc1ccccc1	i	-6.05*	2.5	207.0
CCOc1ccc(CC(=O)N/N=C/c2sccc2C)cc1	i	i	2.1	326.8
Cc1ccc(S(=O)(=O)Cc2cc(F)c([N+](=O)[O-])cc2[N+](=O)[O-])cc1	i	-6.4*	25.8	100.6
CCc1cc(=O)[nH]c(SCC(=O)Nc2ccc3c(c2)OCCO3)n1	i	i	-11.8	264.9
N#C/C(=C(/O)c1ccc2c(c1)OCO2)c1nc2cc(C(F)(F)F)ccc2s1	i	-8.31*	-17.5	153.5
O=C(Nc1cccc(N=Cc2cc(Cl)cc(Br)c2O)c1)c1ccco1	i	-7.12*	-1.1	238.4
COC(=O)c1ccc2c(=O)[nH]c(CSc3nc(-c4ccc(F)cc4)cs3)nc2c1	i	i	12.4	77.7*
